{"source": "paper PMC8645912", "about": "(ESMO Open, 2021)", "key": {"[1]": {"tested_on": "metastatic renal cell carcinoma", "settings": "mRCC; cited from earlier work"}, "[2]": {"assay": "Cabozantinib plasma PK monitoring", "assay_type": "in vivo, human"}, "[3]": {"assay": "PK/PD relation for efficacy: cabozantinib PK at progressive disease", "assay_type": "in vivo, human", "settings": "human, plasma, oral"}, "[4]": {"tested_on": "metastatic renal cell carcinoma", "assay": "PK/PD relation for efficacy: cabozantinib PK at progressive disease", "assay_type": "in vivo, human"}, "[5]": {"assay_type": "in vivo, human", "settings": "for AUC: human, plasma, oral"}, "[6]": {"assay": "Adverse events in the study cohort", "assay_type": "in vivo, human", "how_it_was_run": "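Clinical examination and blood tests every 4-6 weeks. Adverse events graded by CTCAE v5.0. Relevant toxicity defined as grade 3-4, or grade 2 requiring dose reduction or discontinuation. Each patient counted once for toxicity.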"}, "[7]": {"tested_on": "metastatic renal cell carcinoma", "settings": "METEOR trial; cited from earlier work"}, "[8]": {"tested_on": "metastatic renal cell carcinoma", "settings": "CABOSUN trial, cited from earlier work"}, "[9]": {"tested_on": "metastatic renal cell carcinoma", "settings": "CheckMate 9ER PK/PD study, Cavg up to day 1 of cycle 7; cited from earlier work"}, "[10]": {"settings": "cited from earlier work"}, "[11]": {"settings": "cited from earlier work", "remark": "listed apart in the source"}, "[12]": {"settings": "cited from earlier work", "remark": "listed apart in the source"}, "[13]": {"settings": "SD/PR patients (disease control)"}, "[14]": {"settings": "patients with progressive disease (PD)"}, "[15]": {"settings": "patients with relevant toxicity"}, "[16]": {"settings": "patients without relevant toxicity"}, "[17]": {"settings": "most frequent G3 toxicities, of the 30 patients"}, "[18]": {"settings": "of the 30 patients with relevant toxicity"}}, "note": "Values joined by “and” are separate entries in the source; they are usually repeats but may differ in a detail not shown here. Identical values can stand only once. Like-named read-outs stand apart in the source and are kept apart here."}
{"smiles": "CNC(=O)c1ccccc1Sc1ccc2c(/C=C/c3ccccn3)n[nH]c2c1", "note": "[Axitinib]", "values": [{"measurement": "AUC at 4 weeks from treatment start associated with better OS and PFS", "setting": "[1]", "result": "> 300 ng·h/mL and 154 to 620 ng·h/mL"}, {"measurement": "Css,trough associated with longer OS", "setting": "[1]", "result": "• >5 ng/ml associated with longer OS"}, {"measurement": "Css,trough associated with ≥G2 asthenia", "setting": "[1]", "result": "> 7.1", "unit": "ng/mL"}]}
{"smiles": "Cc1ccc(Nc2nccc(N(C)c3ccc4c(C)n(C)nc4c3)n2)cc1S(N)(=O)=O", "note": "[Pazopanib]", "values": [{"measurement": "Css,trough associated with PD", "setting": "[1]", "result": "< 15", "unit": "µg/mL"}, {"measurement": "Css,trough associated with PR/SD", "setting": "[1]", "result": "≥ 15", "unit": "µg/mL"}, {"measurement": "Css,trough associated with longer PFS and greater tumor shrinkage", "setting": "[1]", "result": "≥ 20.5", "unit": "µg/mL"}]}
{"smiles": "CCN(CC)CCNC(=O)c1c(C)[nH]c(/C=C2\\C(=O)Nc3ccc(F)cc32)c1C", "note": "[Sunitinib]", "values": [{"measurement": "AUCss and efficacy", "setting": "[1]", "result": "• Lower in PD patients compared with AUCss at treatment start."}, {"measurement": "AUCss associated with higher grade 3-4 toxicity", "setting": "[1]", "result": "• >2150 ng/ml/h higher grade 3-4 toxicity"}, {"measurement": "Css,trough associated with longer PFS and TTF", "setting": "[1]", "result": "< 100", "unit": "ng/mL"}, {"measurement": "Css,trough associated with worse outcomes", "setting": "[1]", "result": "> 100", "unit": "ng/mL"}]}
{"smiles": "COc1cc2nccc(Oc3ccc(NC(=O)C4(C(=O)Nc5ccc(F)cc5)CC4)cc3)c2cc1OC", "note": "[cabozantinib]", "values": [{"measurement": "Mean Ctrough at 40 mg daily (SD)", "setting": "[2]; 40 mg daily", "result": "565 (283) ng/ml"}, {"measurement": "Median Ctrough at 40 mg daily (IQR)", "setting": "[2]; 40 mg daily", "result": "477 (366-649) ng/ml"}, {"measurement": "Mean Ctrough at 60 mg daily (SD)", "setting": "[2]; 60 mg daily", "result": "667 (375) ng/ml"}, {"measurement": "Median Ctrough at 60 mg daily (IQR)", "setting": "[2]; 60 mg daily", "result": "564 (402-777) ng/ml"}, {"measurement": "AUC", "setting": "[2]; human, plasma, oral, Mean AUC (SD), whole population, from population PK model", "result": 20900, "unit": "ng·h/mL"}, {"measurement": "Median measured cabozantinib plasma concentration", "setting": "[2]; median daily dose 40 mg, median time 38 weeks", "result": 500, "unit": "ng/mL"}, {"measurement": "Median Ctrough (IQR)", "setting": "[2]; whole population", "result": "500.2 (365.5-742.5) ng/ml"}, {"measurement": "Mean Cmeas (measured blood concentration)", "setting": "[2]; whole population, 76 mRCC patients, steady state, at least 8 h from last dose", "result": 598.3, "unit": "ng/mL"}, {"measurement": "Mean Ctrough (SD)", "setting": "[2]; whole population, Ctrough estimated from Cmeas by formula", "result": "597.7 ng/ml and 597.7 (363.9) ng/ml"}, {"measurement": "Mean Cl/F (SD)", "setting": "[2]; whole population, from population PK model", "result": 2.5, "unit": "L/h"}, {"measurement": "AUC", "setting": "[3]; Mean AUC (SD), SD/PR patients (disease control)", "result": 24600, "unit": "ng·h/mL"}, {"measurement": "AUC", "setting": "[3]; Mean AUC (SD), patients with progressive disease (PD)", "result": 17700, "unit": "ng·h/mL"}, {"measurement": "AUC", "setting": "[3]; Median AUC (IQR), SD/PR patients (disease control)", "result": 20000, "unit": "ng·h/mL"}, {"measurement": "AUC", "setting": "[3]; Median AUC (IQR), patients with progressive disease (PD)", "result": 16000, "unit": "ng·h/mL"}, {"measurement": "Number of PR observed", "setting": "[4]; RECIST 1.1", "result": 7, "unit": "patients"}, {"measurement": "Ctrough threshold to detect disease progression (drug efficacy threshold)", "setting": "[4]; ROC curve", "result": 536.8, "unit": "ng/mL"}, {"measurement": "Mean Cl/F (SD)", "setting": "[4]; [13]", "result": 2.01, "unit": "L/h"}, {"measurement": "Mean Ctrough (SD)", "setting": "[4]; [13]", "result": 788.5, "unit": "ng/mL"}, {"measurement": "Median Cl/F (IQR)", "setting": "[4]; [13]", "result": 2.9, "unit": "L/h"}, {"measurement": "Proposed target Ctrough for efficacy in TDM", "setting": "[4]; mRCC, real-life TDM", "result": "> 530", "unit": "ng/mL"}, {"measurement": "Number of patients with progressive disease", "setting": "[4]; of 76 patients, RECIST 1.1, at data cut-off", "result": "35 patients and 34 patients"}, {"measurement": "Patients with PR observed", "setting": "[4]; of patients, RECIST 1.1", "result": 9.2, "unit": "%"}, {"measurement": "Mean Cl/F (SD)", "setting": "[4]; [14]", "result": 2.86, "unit": "L/h"}, {"measurement": "Mean Ctrough (SD)", "setting": "[4]; [14]", "result": 465.6, "unit": "ng/mL"}, {"measurement": "Median Cl/F (IQR)", "setting": "[4]; [14]", "result": 2, "unit": "L/h"}, {"measurement": "Median Ctrough (IQR)", "setting": "[4]; [14]", "result": 406, "unit": "ng/mL"}, {"measurement": "Ctrough threshold to detect relevant toxicity", "setting": "[5]; ROC curve", "result": 617.7, "unit": "ng/mL"}, {"measurement": "AUC", "setting": "[5]; Mean AUC (SD), patients with relevant toxicity", "result": 28600, "unit": "ng·h/mL"}, {"measurement": "AUC", "setting": "[5]; Mean AUC (SD), patients without relevant toxicity", "result": 19800, "unit": "ng·h/mL"}, {"measurement": "AUC", "setting": "[5]; Median AUC (IQR), patients with relevant toxicity", "result": 21000, "unit": "ng·h/mL"}, {"measurement": "AUC", "setting": "[5]; Median AUC (IQR), patients without relevant toxicity", "result": 16000, "unit": "ng·h/mL"}, {"measurement": "Cmeas", "setting": "[5]; [15]", "result": 732, "unit": "ng/mL"}, {"measurement": "Median Ctrough (IQR)", "setting": "[5]; [15]", "result": 693, "unit": "ng/mL"}, {"measurement": "Mean Ctrough (SD)", "setting": "[5]; patients with relevant toxicity (G3-4, or G2 requiring DR or DD)", "result": 950.2, "unit": "ng/mL"}, {"measurement": "Cmeas", "setting": "[5]; [16]", "result": 531, "unit": "ng/mL"}, {"measurement": "Mean Ctrough (SD)", "setting": "[5]; [16]", "result": 574.1, "unit": "ng/mL"}, {"measurement": "Median Ctrough (IQR)", "setting": "[5]; [16]", "result": 521, "unit": "ng/mL"}, {"measurement": "G3 cutaneous rash", "setting": "[6]; [17]", "result": 16.7, "unit": "%"}, {"measurement": "G3 hand-foot syndrome (HFS)", "setting": "[6]; [17]", "result": 26.7, "unit": "%"}, {"measurement": "G3 hypertension", "setting": "[6]; [17]", "result": 50, "unit": "%"}, {"measurement": "G3 vomiting", "setting": "[6]; [17]", "result": 10, "unit": "%"}, {"measurement": "Number of patients who experienced a relevant toxicity", "setting": "[6]; of 76 patients, at data cut-off", "result": 30, "unit": "patients"}, {"measurement": "Patients with G2 event requiring a dose reduction (DR)", "setting": "[6]; [18]", "result": 20, "unit": "%"}, {"measurement": "Patients with G2 event requiring a drug discontinuation (DD)", "setting": "[6]; [18]", "result": 26.7, "unit": "%"}, {"measurement": "Patients with at least one G2 event requiring a DD or a DR", "setting": "[6]; [18]", "result": 46.7, "unit": "%"}, {"measurement": "Patients with at least one G3 toxicity", "setting": "[6]; [18]", "result": 53.3, "unit": "%"}, {"measurement": "G4 toxicity", "setting": "[6]; study cohort", "result": "No patient"}, {"measurement": "Dose reduction (DR) rate", "setting": "[7]", "result": 60, "unit": "%"}, {"measurement": "Drug discontinuation (DD) rate", "setting": "[7]", "result": 9, "unit": "%"}, {"measurement": "Grade 3-4 adverse event rate", "setting": "[7]", "result": 74, "unit": "%"}, {"measurement": "PFS, ORR and OS versus everolimus", "setting": "[7]", "result": "superiority over everolimus"}, {"measurement": "PFS and ORR versus first-line standard sunitinib", "setting": "[8]; first-line mRCC", "result": "superior to first-line standard sunitinib"}, {"measurement": "Dose reduction (DR) rate", "setting": "[8]", "result": 46, "unit": "%"}, {"measurement": "Drug discontinuation (DD) rate", "setting": "[8]", "result": 16, "unit": "%"}, {"measurement": "Grade 3-4 adverse event rate", "setting": "[8]", "result": 67, "unit": "%"}, {"measurement": "Effect of average cabozantinib concentration (Cavg) on PFS", "setting": "[9]", "result": "no effect"}, {"measurement": "Individual predicted average cabozantinib concentration at steady state", "setting": "[10]; 20 mg daily", "result": 375, "unit": "ng/mL"}, {"measurement": "Individual predicted average cabozantinib concentration at steady state", "setting": "[10]; 40 mg daily", "result": 750, "unit": "ng/mL"}, {"measurement": "Individual predicted average cabozantinib concentration at steady state", "setting": "[10]; 60 mg daily", "result": 1125, "unit": "ng/mL"}, {"measurement": "Cl/F, patients with a lower Cl/F", "setting": "[10]; after oral administration", "result": 1.3, "unit": "L/h"}, {"measurement": "Cl/F, patients with a standard Cl/F", "setting": "[10]; after oral administration", "result": 2.3, "unit": "L/h"}, {"measurement": "Biopharmaceutics Classification System class", "setting": "[11]", "result": "Class II"}, {"measurement": "Cellular permeability in vivo", "setting": "[11]", "result": "high"}, {"measurement": "Effect of PPI administration on cabozantinib efficacy and clinical PK", "setting": "[12]", "result": "no relevant effect"}]}
